Consider twelve compounds from ChEMBL document CHEMBL1681691, “Synthesis and biological activity of amino acid conjugates of abscisic acid” (Bioorg Med Chem, 2011).

Series [1] addresses T1, IAA-amino acid hydrolase ILR1-like 4 (Arabidopsis thaliana) (UniProt O04373).
T1 sequence (whole entry): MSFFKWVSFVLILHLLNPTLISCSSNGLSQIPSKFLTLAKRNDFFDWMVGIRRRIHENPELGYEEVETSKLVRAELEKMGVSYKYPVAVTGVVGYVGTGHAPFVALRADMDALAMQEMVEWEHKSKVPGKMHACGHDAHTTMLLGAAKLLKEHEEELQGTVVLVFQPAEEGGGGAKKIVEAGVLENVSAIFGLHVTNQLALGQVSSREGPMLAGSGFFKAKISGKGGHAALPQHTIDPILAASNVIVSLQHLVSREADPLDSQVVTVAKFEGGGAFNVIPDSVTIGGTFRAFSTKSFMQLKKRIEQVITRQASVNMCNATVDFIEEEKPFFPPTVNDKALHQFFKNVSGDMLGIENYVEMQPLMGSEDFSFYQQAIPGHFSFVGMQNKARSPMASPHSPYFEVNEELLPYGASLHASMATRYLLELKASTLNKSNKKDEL
Nature of the series: Activity at GST-tagged IAR3 of Arabidopsis thaliana assessed as IAA release per mg of protein after 5 hrs by HPLC. The essentials:
(§1)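 Recombinant Arabidopsis GST-IAR3 expressed in E. coli BL21(DE3) (IPTG 50 µM, overnight at 18 °C) and purified on glutathione-agarose. Substrate at 1 mM was preincubated 5 min at 30 °C in 50 mM Tris-HCl pH 8.0 with 1 mM DTT and 1 mM MnCl2. Reaction started with 15 ng/µl enzyme at 30 °C, sampled up to 5 h (some substrates 7 or 24 h), quenched in MeOH/1% AcOH, cleaned on cartridge, HPLC at 254 nm.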

Series [2] concerns the target T1, IAA-amino acid hydrolase ILR1-like 4 (Arabidopsis thaliana). Nature of the series: Activity at GST-tagged IAR3 of Arabidopsis thaliana assessed as ABA release per mg of protein after 7 hrs by HPLC. In outline: as §1
For series [3], the system named is Oryza sativa. Nature of the series: Inhibition of seedling elongation in Oryza sativa at 100 uM after 7 days.
The subject of series [4] is Oryza sativa. The series can be described thus: Inhibition of seedling elongation in Oryza sativa after 7 days.
In series [5] the test system is Oryza sativa. The series can be described thus: Metabolic stability in Oryza sativa seedling assessed as ABA-d6 release per mg of protein after 4 days by LC-MS. In kind it is ADME, organism-based. Conditions: in vivo, 96 h.
Series [6] concerns Spinacia oleracea. The series can be described thus: Inhibition of seed germination in Spinacia oleracea at 100 uM after 24 hrs.
Series [7] addresses T1, IAA-amino acid hydrolase ILR1-like 4 (Arabidopsis thaliana). The series can be described thus: Activity at GST-tagged IAR3 of Arabidopsis thaliana assessed as ABA release per mg of protein after 5 hrs by HPLC. In outline:
as §1

The nature of series [8]: Chemical stability of the compound at 25 degC after 7 days. In kind it is physicochemical. Conditions: 168 h. In outline: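 Compound at 100 µM in 2 ml aqueous solution, prepared as for the rice growth assay, held in a capped glass tube at 25 °C under continuous light for 7 days, then analysed by reverse-phase HPLC.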
Series [9] relates to Arabidopsis thaliana. The series can be described thus: Inhibition of seed germination in Arabidopsis thaliana at 10 uM after 24 hrs. It is filed as functional. In outline:
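Arabidopsis Col-0 seeds, 25 per test, sterilized in 70% EtOH for 30 min then EtOH for 1 min. Seeds were soaked in 250 µl test solution and chilled 3 days at 5 °C in the dark, then germinated on filter paper under continuous light for 24 h at 22 °C. Scored as % with emerged radicle; run twice. Single-concentration test at 10 µM.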

Series [10] concerns Arabidopsis thaliana. Nature of the series: Inhibition of seed germination in Arabidopsis thaliana after 24 hrs. In kind it is functional, organism-based.
Series [11] relates to Lactuca sativa. The series can be described thus: Inhibition of seed germination in Lactuca sativa at 100 uM after 24 hrs. It is filed as functional.
In series [12] the test system is Spinacia oleracea. Nature of the series: Inhibition of seed germination in Spinacia oleracea at 100 uM after 24 hrs. In kind it is functional. The essentials:
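Spinach cv. Jiromaru seeds sterilized with EtOH for 5 min and rinsed in running tap water for 2 h. Placed on filter paper wetted with 2 ml test solution in a Petri dish, held 2 days at 5 °C, then germinated 24 h at 22 °C under continuous light. Single-concentration test at 100 µM.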

The test system of series [13] is Lactuca sativa. The series can be described thus: Inhibition of seed germination in Lactuca sativa after 24 hrs. In kind it is functional, organism-based.

Structures are written as SMILES. Activity calls are given as the source filed them. The rule behind the calls is not given here.

For the compound `C[C@H](NC(=O)Cc1c[nH]c2ccccc12)C(=O)O`, the Activity in [1] stood at 2100 nmol/h/mg.
In general, inhibition refers to the percentage by which the read-out fell short of the control. As usually defined, the IC50 is the point on the concentration scale where inhibition reaches its midpoint. Consider `CSCC[C@H](NC(=O)/C=C(C)\C=C\[C@@]1(O)C(C)=CC(=O)CC1(C)C)C(=O)O`, for which the Activity in series [2] stood at 22 nmol/h/mg. In [3], this compound yielded an inhibition at 100 µM of more than 80%. In [4], this compound displayed an IC50 of 16 µM.
`[2H]C([2H])([2H])C1(C([2H])([2H])[2H])CC(=O)C=C(C)[C@]1(O)/C=C/C(C)=C\C(=O)N[C@H](C)C(=O)O`: in [5], the Stability entry is listed as “Stable”.
Consider `CC1=CC(=O)CC(C)(C)[C@@]1(O)/C=C/C(C)=C\C(=O)N[C@@H](CCC(N)=O)C(=O)O`, for which the inhibition entry in [6] was “Active”. Further, in [3], the inhibition at 100 µM was more than 80%. In addition, the IC50 in series [4] was 8.3 µM.
Consider `[2H]C([2H])([2H])C1(C([2H])([2H])[2H])CC(=O)C=C(C)[C@]1(O)/C=C/C(C)=C\C(=O)N[C@@H](C)C(=O)O`, for which the Stability entry in series [5] is on record as “Unstable”.
Compound `CC1=CC(=O)CC(C)(C)[C@@]1(O)/C=C/C(C)=C\C(=O)N[C@@H](CC(=O)O)C(=O)O` yielded an inhibition at 100 µM in series [3] of more than 80%. For the same compound, the IC50 in [4] came to 6.4 µM.
Regarding `CC1=CC(=O)CC(C)(C)[C@@]1(O)/C=C/C(C)=C\C(=O)N[C@@H](C)C(=O)O`, the Activity in series [7] stood at 310 nmol/h/mg. Moreover, the Stability entry in series [8] is listed as “Stable”. This compound came in with an inhibition at 100 µM in series [3] of more than 80%. In series [4], this compound registered an IC50 of 7 µM. In series [9], the inhibition entry was “Active”.
Turning to `CC1=CC(=O)CC(C)(C)[C@@]1(O)/C=C/C(C)=C\C(=O)N[C@@H](CC(N)=O)C(=O)O`, the Activity in [2] was determined as 19 nmol/h/mg. The compound also came in with an inhibition at 100 µM in [3] of more than 80%. Also, 9.3 µM corresponded to half-maximal inhibition in series [4] (IC50).
For the compound `CC1=CC(=O)CC(C)(C)[C@@]1(O)/C=C/C(C)=C\C(=O)O` [(+)-ABSCISIC ACID], the IC50 came out at 0.2 µM in series [10], 2.1 µM in series [4] and 5.7 µM in series [13]. Besides, the inhibition at 100 µM in series [11], in [12] and in [3] was 100% in each case. Moreover, the inhibition at 10 µM in series [9] came to 100%.
Consider `CC1=CC(=O)CC(C)(C)[C@@]1(O)/C=C/C(C)=C\C(=O)NCC(=O)O`, for which the Activity in series [7] came out at 230 nmol/h/mg. For the same compound, the inhibition at 100 µM in series [3] was more than 80%. This compound also returned an IC50 in series [4] of 5.7 µM.
On to `CC1=CC(=O)CC(C)(C)[C@@]1(O)/C=C/C(C)=C\C(=O)N[C@@H](CO)C(=O)O`, for which the inhibition at 100 µM in series [3] was more than 80%. In series [4], this compound had an IC50 of 13 µM.
`CC1=CC(=O)CC(C)(C)[C@@]1(O)/C=C/C(C)=C\C(=O)N[C@@H](CCC(=O)O)C(=O)O`: in series [6], the inhibition entry was “Active”.
